Measured values taken from ChEMBL document CHEMBL1275331, “Discovery of a novel 5-HT(3) antagonist/5-HT(1A) agonist 3-amino-5,6,7,8-tetrahydro-2-{4-[4-(quinolin-2-yl)piperazin-1-yl]butyl}quinazolin-4(3H)-one (TZB-30878) as an orally bioavailable agent for irritable bowel syndrome” (J Med Chem, 2010).

Columns and labels:
[1] = molecular target: T1, 5-hydroxytryptamine receptor 3A (Homo sapiens, UniProt P46098); experiment: Displacement of [3H]BRL-43694 from human 5HT3 receptor expressed in HEK293 cells by liquid scintillation counting; format: cell-based
T1 sequence (P46098 whole entry): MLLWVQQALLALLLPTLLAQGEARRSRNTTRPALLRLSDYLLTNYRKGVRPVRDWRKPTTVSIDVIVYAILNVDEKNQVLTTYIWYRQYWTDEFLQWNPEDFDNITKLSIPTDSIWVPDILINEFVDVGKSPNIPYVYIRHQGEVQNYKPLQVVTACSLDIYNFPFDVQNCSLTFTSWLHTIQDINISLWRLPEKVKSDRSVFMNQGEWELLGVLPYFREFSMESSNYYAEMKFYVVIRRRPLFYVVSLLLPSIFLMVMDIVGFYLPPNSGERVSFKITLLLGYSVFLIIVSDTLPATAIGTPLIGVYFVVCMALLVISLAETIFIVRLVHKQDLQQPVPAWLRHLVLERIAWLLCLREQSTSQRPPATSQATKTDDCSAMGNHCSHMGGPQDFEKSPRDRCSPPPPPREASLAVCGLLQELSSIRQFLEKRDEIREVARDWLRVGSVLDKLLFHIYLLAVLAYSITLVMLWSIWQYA
Outline: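 HEK-293 membranes expressing human 5-HT3 were incubated with 0.5 nmol/L [3H]BRL-43694 (final) for 60 min at 25 °C. Buffer: 50 mM Tris-HCl, 5 mM MgCl2, 1 mM EDTA, pH 7.5. Compound came from 270 μmol/L DMSO stock, diluted in buffer. Filtration was through GF/B presoaked in 0.5% polyethyleneimine, with two cold Tris washes. Run in duplicate or triplicate; percent inhibition calculated.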

[2] = molecular target: T2, 5-hydroxytryptamine receptor 1A (Homo sapiens, UniProt P08908); experiment: Displacement of [3H]8-OH-DPAT from human 5HT1A receptor expressed in CHO cells by liquid scintillation counting; format: cell-based
T2 sequence (P08908 whole entry): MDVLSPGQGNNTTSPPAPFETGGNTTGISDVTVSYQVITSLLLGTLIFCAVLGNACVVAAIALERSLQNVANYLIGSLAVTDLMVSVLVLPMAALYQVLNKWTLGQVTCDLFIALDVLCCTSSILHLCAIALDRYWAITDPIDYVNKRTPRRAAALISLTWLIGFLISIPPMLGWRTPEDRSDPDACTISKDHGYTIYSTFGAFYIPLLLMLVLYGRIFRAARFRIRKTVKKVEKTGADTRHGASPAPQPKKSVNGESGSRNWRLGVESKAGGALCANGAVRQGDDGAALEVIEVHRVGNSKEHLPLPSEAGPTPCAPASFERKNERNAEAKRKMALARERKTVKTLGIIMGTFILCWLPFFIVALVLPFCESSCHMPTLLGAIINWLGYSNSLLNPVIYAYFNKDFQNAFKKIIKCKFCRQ
Outline: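 CHO-cell membranes with human 5-HT1A were incubated with 0.25 nmol/L [3H]8-OH-DPAT (final) for 60 min at 27 °C. Buffer: 50 mM Tris-HCl, 10 mM MgSO4, 0.5 mM EDTA, 0.1% ascorbic acid, pH 7.4. Compound came from 270 μmol/L DMSO stock, diluted in buffer. Filtration was through GF/C presoaked in 0.3% polyethyleneimine, with two cold Tris washes. Run in duplicate or triplicate; percent inhibition of binding calculated.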

[3] = molecular target: T3, 5-hydroxytryptamine receptor 3A (Cavia porcellus) (UniProt O70212); experiment: Inhibition of 5HT3 receptor-mediated contraction of guinea pig ileum at 1 umol/L after 20 mins relative to control; format: tissue-based
T3 sequence (whole entry): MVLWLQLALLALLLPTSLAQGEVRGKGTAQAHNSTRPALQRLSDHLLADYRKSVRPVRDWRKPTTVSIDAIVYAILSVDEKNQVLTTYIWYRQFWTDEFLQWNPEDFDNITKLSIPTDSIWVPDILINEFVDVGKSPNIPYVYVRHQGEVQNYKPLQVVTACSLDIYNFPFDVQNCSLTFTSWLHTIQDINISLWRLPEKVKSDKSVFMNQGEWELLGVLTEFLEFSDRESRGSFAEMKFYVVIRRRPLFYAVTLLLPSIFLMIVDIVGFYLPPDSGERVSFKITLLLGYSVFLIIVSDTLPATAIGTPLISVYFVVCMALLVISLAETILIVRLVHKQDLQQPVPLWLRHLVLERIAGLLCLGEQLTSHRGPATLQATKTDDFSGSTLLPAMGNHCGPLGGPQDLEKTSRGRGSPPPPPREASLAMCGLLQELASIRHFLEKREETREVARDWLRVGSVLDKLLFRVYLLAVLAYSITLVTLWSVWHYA
Outline: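 Ileum strips in Tyrode solution at 37 °C, gassed 5% CO2/95% O2, isotonic contractions under 1 g load. After at least 3 stable contractions to 10 μM 2-methyl-5-HT, tissue exposed to compound or DMSO vehicle for 20 min, then 10 μM 2-methyl-5-HT re-added; contraction expressed as % inhibition of control.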

[4] = Drug level in Sprague-Dawley rat brain at 3 mg/kg, po after 2 hrs by HPLC analysis; format: ADME, organism-based; design: dose 3 mg/kg, route oral; conditions: read-out: Drug uptake
Outline: (§1)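 Total compound concentration was measured in brain and blood at 2, 4 and 8 h after a single oral 3 mg/kg dose. Brain/blood ratio was also derived. Values are mean ± SD of three rats.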

[5] = Drug level in Sprague-Dawley rat blood at 3 mg/kg, po after 2 hrs by HPLC analysis; format: ADME, organism-based; design: dose 3 mg/kg, route oral; conditions: whole blood, read-out: Drug uptake; outline: as §1
[6] = Ratio of drug level in brain to blood in Sprague-Dawley rat at 3 mg/kg, po after 2 hrs; format: ADME, organism-based; design: dose 3 mg/kg, route oral
Outline: (§2)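 Rats dosed 3 mg/kg orally; total compound levels measured in brain and blood at 2, 4 and 8 h, brain/blood ratio derived. Mean ± SD of three rats.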

[7] = Drug level in Sprague-Dawley rat brain at 3 mg/kg, po after 4 hrs by HPLC analysis; format: ADME, organism-based; design: dose 3 mg/kg, route oral; conditions: read-out: Drug uptake; outline: as §1
[8] = Drug level in Sprague-Dawley rat blood at 3 mg/kg, po after 4 hrs by HPLC analysis; format: ADME, organism-based; design: dose 3 mg/kg, route oral; conditions: whole blood, read-out: Drug uptake; outline: as §1
[9] = Ratio of drug level in brain to blood in Sprague-Dawley rat at 3 mg/kg, po after 4 hrs; format: ADME, organism-based; design: dose 3 mg/kg, route oral; outline: as §2
[10] = Drug level in Sprague-Dawley rat brain at 3 mg/kg, po after 8 hrs by HPLC analysis; format: ADME, organism-based; design: dose 3 mg/kg, route oral; conditions: read-out: Drug uptake; outline: as §1
[11] = Drug level in Sprague-Dawley rat blood at 3 mg/kg, po after 8 hrs by HPLC analysis; format: ADME, organism-based; design: dose 3 mg/kg, route oral; conditions: whole blood, read-out: Drug uptake; outline: as §1
[12] = Ratio of drug level in brain to blood in Sprague-Dawley rat at 3 mg/kg, po after 8 hrs; format: ADME, organism-based; design: dose 3 mg/kg, route oral; outline: as §2

Row | SMILES | IC50 [1] | IC50 [2] | other results
1 | Cc1sc2nc(SCCCN3CCN(c4ccccn4)CC3)n(N)c(=O)c2c1C | > 100 nM | 4.2 nM | –
2 | Nn1c(CCCN2CCN(c3ccc4ccccc4n3)CC2)nc2c(c1=O)CCCC2 | > 100 nM | 90.4 nM | –
3 | Cc1cccc2nc(CCCCN3CCN(c4ccc5ccccc5n4)CC3)n(N)c(=O)c12 | > 100 nM | 13.5 nM | –
4 | Cc1sc2nc(SCCCN3CCN(c4ccc5c(n4)CCCC5)CC3)n(N)c(=O)c2c1C | > 100 nM | 6.1 nM | –
5 | O=c1[nH]c(CCCCN2CCN(c3ccc4ccccc4n3)CC2)nc2c1CCCC2 | 24.6 nM | 6.2 nM | –
6 | Nn1c(SCCCN2CCN(c3ccc4ccccc4n3)CC2)nc2ccccc2c1=O | 69.9 nM | 24.4 nM | –
7 | Nn1c(CN2CCN(c3ccc4ccccc4n3)CC2)nc2c(c1=O)CCCC2 | 86.6 nM | > 100 nM | –
8 | Cc1sc2nc(SCCCN3CCN(c4cc(C)c5ccccc5n4)CC3)n(N)c(=O)c2c1C | 50.5 nM | 4.3 nM | –
9 | Cc1sc2nc(SCCCN3CCN(c4nc5ccccc5nc4-c4ccccc4)CC3)n(N)c(=O)c2c1C | > 100 nM | > 100 nM | –
10 | Nn1c(CCCCN2CCN(c3ccc4ccccc4n3)CC2)nc2c(Cl)cccc2c1=O | 83.1 nM | < 10 nM | –
11 | Nn1c(CCCCN2CCN(c3ccc4ccccc4n3)CC2)nc2ccc(Cl)cc2c1=O | > 100 nM | < 10 nM | –
12 | Cc1sc2nc(SCCCN3CCN(c4ccc5ccccc5n4)CC3)n(N)c(=O)c2c1C | 48.4 nM | 36.4 nM | inhibition [3]: 41.9%
13 | Nn1c(CCCCN2CCN(c3ccc4ccccc4n3)CC2)nc2cccc(F)c2c1=O | 50.6 nM | < 10 nM | –
14 | CC1CCc2nc(CCCCN3CCN(c4ccc5ccccc5n4)CC3)n(N)c(=O)c2C1 (centres undefined) | 48.3 nM | < 10 nM | –
15 | Cc1c(N2CCN(CCCCc3nc4c(c(=O)n3N)CCCC4)CC2)nc2ccccc2c1C | > 100 nM | 64.6 nM | –
16 | Nn1c(SCCCN2CCN(c3ccc4ccccc4n3)CC2)nc2sc3c(c2c1=O)CCCC3 | 41.4 nM | < 10 nM | –
17 | Nn1c(CCCCN2CCN(c3ccc4ccccc4n3)CC2)nc2ccc(F)cc2c1=O | 99.4 nM | < 10 nM | –
18 | Nn1c(SCCCN2CCN(c3ccc4ccccc4n3)CC2)nc2sc3c(c2c1=O)CCNC3 | 100 nM | 5.2 nM | –
19 | O=c1[nH]c(SCCCN2CCN(c3ccc4ccccc4n3)CC2)nc2sc3c(c12)CCCC3 | 44.2 nM | > 100 nM | –
20 | CC1CCc2c(nc(CCCCN3CCN(c4ccc5ccccc5n4)CC3)n(N)c2=O)C1 (centres undefined) | 97.9 nM | < 10 nM | –
21 | Cc1ccc2nc(CCCCN3CCN(c4ccc5ccccc5n4)CC3)n(N)c(=O)c2c1 | 45.6 nM | < 10 nM | –
22 | CC(=O)N1CCc2c(sc3nc(CCCCN4CCN(c5ccc6ccccc6n5)CC4)n(N)c(=O)c23)C1 | 22.1 nM | < 10 nM | concentration at 2 h [4]: 15.1 nM; concentration at 2 h [5]: 51 nM; Kp at 2 h [6]: 0.294; concentration at 4 h [7]: 19.5 nM; concentration at 4 h [8]: 55.8 nM; Kp at 4 h [9]: 0.355; concentration at 8 h [10]: 13.4 nM; concentration at 8 h [11]: 43.7 nM; Kp at 8 h [12]: 0.307
